The values below come from PubChem BioAssay AID504524 (Sanford-Burnham Center for Chemical Genomics, 2011).

The target of the test is Apelin receptor (Homo sapiens) (UniProt P35414). Put plainly: APJ receptor agonists, beta-arrestin recruitment, SAR follow-up, cell-based, CHO-K1 AGTRL-1, PathHunter luminescence, set 5 (AID 504524). The conditions noted are these: CHO-K1 AGTRL-1 PathHunter beta-arrestin. Summed up:
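Assay system: CHO-K1 cells, APJ and β-arrestin complementation reporter; incubation: overnight seeding, 90 min exposure at 25 °C, 60 min detection; dosing: compounds tested as a dose-response series; signal: β-Gal complementation luminescence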

pEC50: −log10 of the molar value. Active and inactive are the calls of the source.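 Rule for the calls: active = mean EC50 below 10 µM; inactive = the rest.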

Sequence of Apelin receptor (Homo sapiens) (P35414 whole entry, looked up): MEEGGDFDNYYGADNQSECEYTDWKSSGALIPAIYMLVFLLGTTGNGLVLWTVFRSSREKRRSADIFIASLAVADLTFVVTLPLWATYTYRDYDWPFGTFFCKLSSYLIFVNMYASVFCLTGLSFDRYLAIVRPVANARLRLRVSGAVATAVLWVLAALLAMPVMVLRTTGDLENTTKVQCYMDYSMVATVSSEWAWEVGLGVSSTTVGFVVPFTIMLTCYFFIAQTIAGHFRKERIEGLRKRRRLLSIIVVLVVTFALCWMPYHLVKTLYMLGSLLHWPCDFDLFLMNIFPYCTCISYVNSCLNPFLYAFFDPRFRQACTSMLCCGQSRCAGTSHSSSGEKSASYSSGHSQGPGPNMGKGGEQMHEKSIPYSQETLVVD

Consider `CC1=CC(=O)C(C2CCCCC2)=C/C1=N\OS(=O)(=O)c1cn(C)cn1`, for which the pEC50 (commonly the negative decadic logarithm of the EC50, by convention in mol/L) was 5.20.
For `CC1=CC(=O)C(C(C)C)=C/C1=N\OS(=O)(=O)c1cccc(Cl)c1`, the pEC50 was 5.50.
On the same count and under the same terms, the value for `CC1=CC(=O)C(C(C)(C)C)=C/C1=N\OS(=O)(=O)c1ccccc1Cl` was 5.06.
On to `COc1cccc(S(=O)(=O)O/N=C2\C=C(C3CCCCC3)C(=O)C=C2C)c1`, for which the negative logarithm of the EC50 (pEC50) is 5.26.
On to `CC1=CC(=O)C(C2CCCCC2)=C/C1=N/OS(=O)(=O)c1cccc(Br)c1`, for which the pEC50 is 5.22.
In the case of `CC(C)C1=CC(=NOS(=O)(=O)c2ccccc2)C=CC1=O`, the pEC50 was 5.30.
Take `CC1=CC(=O)C(C(C)(C)C)=C/C1=N\OS(=O)(=O)C1CCCCC1`: the EC50 (in general, the concentration that produces a half-maximal response) is “inactive”.
Turning to `CC1=CC(=O)C(C(C)C)=C/C1=N\OS(=O)(=O)c1cn(C)cn1`, the EC50 result is “inactive”.
On to `Cc1cc(O)c(C(C)(C)C)cc1N=O`, for which the EC50 was > 79 µM (inactive).
On the same count and under the same terms, as for `O=C1C=CC(=NOS(=O)(=O)c2ccccc2)C=C1c1ccccc1`, the figure is > 79 µM (inactive); as for `Cc1cc(N=O)c(C(C)C)cc1O`, > 79 µM (inactive).
Same read-out and setting: as for `N#Cc1ccc(S(=O)(=O)ON=C2C=CC(=O)C(c3ccccc3)=C2)cc1`, the figure is > 79 µM (inactive).
Turning to `CC1=CC(=O)C(C2CCCCC2)=C/C1=N/OS(=O)(=O)c1cccc(C#N)c1`, the pEC50 is 5.29.
The same measure, in the same setting: as for `CC1=CC(=O)C(C2CCCCC2)=C/C1=N/OS(=O)(=O)c1cccc(C)c1`, the figure is 5.26.
For `CC1=CC(=O)C(C(C)C)=C/C1=N/OS(=O)(=O)c1cccc(Br)c1`, the pEC50 is 5.50.
In the case of `CC1=CC(=O)C(C2CCCCC2)=C/C1=N\OS(=O)(=O)c1c(Cl)cccc1Cl`, the negative logarithm of the EC50 (pEC50) was 5.44.
On the same count and under the same terms, the value for `CC1=CC(=O)C(C(C)(C)C)=C/C1=N\OS(=O)(=O)c1cccc(Cl)c1` was 5.11.
Same read-out and setting: as for `CC1=CC(=O)C(C(C)(C)C)=C/C1=N/OS(=O)(=O)c1cccc(C#N)c1`, the figure is 5.49.
Take `CC1=CC(=O)C(C(C)(C)C)=C/C1=N/OS(=O)(=O)c1cccc(Br)c1`: the EC50 entry was “inactive”.
On to `CC1=CC(=O)C(C(C)C)=C/C1=N/OS(=O)(=O)c1cccc(C#N)c1`, for which the negative logarithm of the EC50 (pEC50) was 5.71.
On the same count and under the same terms, the value for `COc1cccc(S(=O)(=O)O/N=C2\C=C(C(C)C)C(=O)C=C2C)c1` was 5.28.
As for `CC1=CC(=O)C(C(C)(C)C)=C/C1=N\OS(=O)(=O)c1cn(C)cn1`, the pEC50 was 5.00.
Take `CC1=CC(=O)C(C(C)C)=C/C1=N\OS(=O)(=O)c1c(Cl)cccc1Cl`: the pEC50 was 5.45.
The same measure, in the same setting: as for `CC1=CC(=O)C(C(C)C)=C/C1=N/OS(=O)(=O)c1cccc(C)c1`, the figure is 5.25; as for `COc1cccc(S(=O)(=O)O/N=C2\C=C(C(C)(C)C)C(=O)C=C2C)c1`, 5.10.
On the same count and under the same terms, the value for `CC1=CC(=O)C(C2CCCCC2)=C/C1=N\OS(=O)(=O)c1ccccc1Cl` was 5.19.
On the same count and under the same terms, the value for `CC1=CC(=O)C(C2CCCCC2)=C/C1=N\OS(=O)(=O)c1cccc(Cl)c1` was 5.58; that for `CC1=CC(=O)C(C(C)(C)C)=C/C1=N\OS(=O)(=O)c1c(Cl)cccc1Cl` was 5.10.
As for `CC1=CC(=O)C(C(C)C)=C/C1=N\OS(=O)(=O)C1CCCCC1`, the EC50 entry was “inactive”.
Take `CC1=CC(=O)C(C(C)(C)C)=C/C1=N/OS(=O)(=O)c1cccc(C)c1`: the negative-log EC50 (pEC50) is 5.02.
Still for that read-out and setting: as for `CC1=CC(=O)C(C(C)C)=C/C1=N\OS(=O)(=O)c1ccccc1Cl`, the figure is 5.71.
